Compound activity from PubChem.
Gli-Sufu antag = blocks Gli-Sufu signaling in a luciferase reporter; Sufu-KO-LIGHT fibroblasts, Gli luciferase reporter luminescence; inhibition, % at 5 µM; 340,000 tested, 0.74% active; AID 588413;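 active = inhibition above about 55%, limit read from the data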;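 also: 0% = DMSO-treated cells and 100% = wells with medium but no cells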
H9c2 TAG inh = triacylglycerol accumulation inhibition. H9c2 cells, Nile Red lipid (TAG) fluorescence; cells loaded with 200 µM oleic acid. inhibition, % at 12.5 µM. 230,000 tested, 0.66% active. AID 651582;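 active = pattern-corrected inhibition of lipid staining of at least 50% with the nuclear-stain viability signal not falling by more than 50%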;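 also: 0% = DMSO wells and 100% = triacsin C control wells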
Hep lipid drop = hepatic lipid droplet formation modulation; AML12 mouse hepatocytes, oleate lipid droplets, BODIPY imaging; inhibition, % at 6.5 µM; 240,000 tested, 0.4% active;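 active = lipid droplet intensity inhibited by at least 50%, with more than 500 cells counted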
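Test system: AML12 mouse liver cells; schedule: overnight exposure; technique: high-content imaging of BODIPY-stained droplets and DAPI nuclei; read-out: % inhibition of corrected integrated BODIPY droplet signal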
697 NFkB inh = lowers PMA/ionomycin-induced NF-kB signal in 697 B cells | 697 B-cell NF-kB luciferase reporter, 16 h | inhibition, % at 4 µM | 330,000 tested, 0.33% active | AID 435022; in the data active = inhibition above about 35%
Jurkat NFkB inh = inhibitors of the PMA/ionomycin-induced NF-kB reporter in Jurkat cells; PMA/ionomycin-induced NF-kB luciferase reporter, luminescence; inhibition, % at 4 µM; 330,000 tested, 0.53% active; AID 435003; in the data active = inhibition above about 50%
hiPSC survival = enhancers of human iPSC single-cell survival | 360,000 tested, 0.044% active | AID 602274 | hiPSC single-cell survival, ATPlite luminescence; 100% = ROCK inhibitor wells, 0% = DMSO | survival enhancement, % at 20 µM; in the data active = survival enhancement above about 18%;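 also: cells exposed to compounds for 16 hours before the ATP read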
Active calls of the source: *; x = not tested or not shown. Rows were chosen to be rich in hits. Some 1.8% of all compounds tested hit in one or more screens of this group.

SMILES	Gli-Sufu antag	H9c2 TAG inh	Hep lipid drop	697 NFkB inh	Jurkat NFkB inh	hiPSC survival
CCCCCCN(C(=O)CCCCCN1C(=O)NC(c2ccc(Cl)cc2)C(C(=O)OCc2ccccc2)=C1C)C(C(=O)NCCCC)c1ccc(OCC(=O)OC)c(C(=O)OC)c1 (stereo unspecified)	x	x	-2	x	x	x
COc1ccc(NC(=O)CN2CCN(CC(=O)Nc3ccc(F)cc3)CC2)c(OC)c1	12	x	0	1	3	0
CCOC(=O)c1c(SCCN2CCCC2)n(-c2ccccc2)c(=S)n(-c2ccccc2)c1=O	-1	82*	x	x	x	2
CCC(=O)OCCNc1cc(Sc2nccn2C)c2nonc2c1[N+](=O)[O-]	-2	69*	4	x	x	0
CC(=O)c1sc(NC(=O)C2(F)C(F)(F)C(F)(F)C(F)(F)C(F)(F)C2(F)F)nc1C	75*	x	x	11	-23	-1
COc1cc2c(cc1OC)C(C1C(=O)CC(C)(C)CC1=O)N(C(=O)CCl)CC2 (stereo unspecified)	-4	17	1	22	11	1
CC(C)(C)NCC(O)COc1ccccc1C1CCCC1 (stereo unspecified)	5	30	x	14	11	-2
CN(C)c1ccc(N=Cc2nc(-c3ccccc3)oc2OC(=O)c2cccc(Cl)c2)cc1	-58	x	0	-45	-64	-2
COc1cc([C@H]2c3[nH]c4ccccc4c3C[C@H]3C(=O)N4[C@@H](c5cc(OC)c(OC)c(OC)c5)c5[nH]c6ccccc6c5C[C@H]4C(=O)N23)cc(OC)c1OC	6	50*	44	9	3	-2
Cc1nn(-c2ccc3ccccc3c2)c(=O)c2ccccc12	-81	-45	0	-105	-78	-2
COc1cc(OC)c2c(-c3cccc(-c4sccc4C(C)=O)c3)cc(=O)oc2c1	67*	25	x	-9	x	-3
O=S(=O)(c1ccccc1)N1CCN(c2cc(-c3ccccc3)nc3ncnn23)CC1	57*	x	x	12	41	0
O=C(Nc1cccc(NC(=O)c2cccs2)c1)c1ccc([N+](=O)[O-])o1	1	61*	-7	6	27	-1
Nc1nc(Nc2ccccc2)nc2ccccc12	-90	11	x	-145	-112	11
CC1=NNC(=O)C1CC(=O)N/N=C(\C)c1ccco1 (stereo unspecified)	-1	x	11	11	-4	0
O=C(O)CC1SC(=Nc2ccccc2)N(c2ccccc2)C1=O (stereo unspecified)	4	x	13	15	13	3
CC(C)(C)c1ccc(C(=O)Nc2cccnc2)cc1	-60	x	x	7	-127	-1
COc1ccc(-n2ncc(C(=O)NC3CC3)c2C2CCN(C(=O)OC(C)(C)C)CC2)cc1	-8	x	-1	5	2	0
COc1ccc(Br)cc1/C=N/NC(=O)c1cc(Br)ccc1O	x	x	25	3	0	x
O=C(Nc1ccc(Oc2ccccc2)cc1)C1CCN(c2c3c(nc4ncnn24)CCC3)CC1	70*	1	x	-16	16	11
O=C1NCCCN1Cc1ccc(F)cc1	5	x	3	10	5	2
COc1ccc(CCC(=O)OCC(=O)Nc2ccccc2OC(F)F)cc1OC	1	-2	4	3	-3	4
CCOc1ccccc1CNC(=O)c1ccc2c(c1)N(CC)CCS2	-13	-7	-3	-8	-4	-2
Oc1cc(NCCN2CCOCC2)cc2cccnc12	21	74*	x	7	13	-1
CCCCCN(C(=O)CCC(=O)OCC(=O)NCCc1ccccc1)c1c(N)n(CCCC)c(=O)[nH]c1=O	x	15	x	x	x	0
SMILES	Gli-Sufu antag	H9c2 TAG inh	Hep lipid drop	697 NFkB inh	Jurkat NFkB inh	hiPSC survival
N#Cc1ccc(C23CC4(C2)[C@H](CN(P(=O)(c2ccccc2)c2ccccc2)[C@@H]4c2ccccc2)C3c2ccc(Cl)nc2)cc1 (stereo partly specified)	10	51*	34	22	27	-3
CCCCCN(C(=O)CCC(=O)OCCOc1cccc(Cl)c1)c1c(N)n(CCCC)c(=O)[nH]c1=O	9	-6	x	9	12	0
COC(=O)c1cc(-c2ccc3c(c2)OCO3)nc2ccccc12	-9	x	x	-5	3	-2
COc1cccc2c1C(=O)c1c(O)c3c(c(O)c1C2=O)C[C@@](O)(C(=O)CO)C[C@@H]3OC1CC(N)C(O)C(C)O1 (stereo partly specified)	91*	36	x	x	x	-4
Cc1nc(N/N=C/c2ccccn2)sc1C	58*	x	-46	x	x	x
CC(OC(=O)c1ccc2c(=O)n3c(nc2c1)CCC3)C(=O)Nc1ccc(C(N)=O)cc1 (stereo unspecified)	0	22	x	20	5	26*
CCCCCCCCCCOC(=O)Cn1c(COc2ccc(OC)cc2)[n+](C)c2ccccc21	76*	x	-100	-6	41	0
COc1ccc(Nc2nc(Nc3ccc(OC)cc3)nc(-n3[nH]c(=O)c(C)c3C)n2)cc1	-25	57*	x	18	19	0
O=C(Nc1ccccc1)c1ccc(NC(=O)C2CC2)cc1	-53	0	-9	-117	-138	0
CCN1/C(=C\c2ccc3cc(C)ccc3[n+]2CC)Sc2cc(C)c(C)cc21	88*	-60	-30	x	x	-4
O=C(C=P(c1ccccc1)(c1ccccc1)c1ccccc1)c1ccccc1-c1ccccc1C(=O)C=P(c1ccccc1)(c1ccccc1)c1ccccc1	86*	1	x	x	x	-2
CN(C)c1ccc(C=c2c3ccccc3n3c2c2c([n+]3C)CCCC2)cc1	89*	-4	x	x	x	-3
Cc1nc(SCC(=O)NC2CCS(=O)(=O)C2)c(C#N)c(C)c1C (stereo unspecified)	1	-9	x	17	4	0
Cn1nnnc1SCC(=O)C(C)(C)C	1	11	-33	-2	-9	0
Clc1nc(NC2CCCCC2)c2cn[nH]c2n1	-6	-3	x	x	x	2
O=C1c2ccc3c4c(ccc(c24)C(=O)N1CCCCO)C(=O)N(CCCCO)C3=O	38	73*	-27	x	x	-2
CN1CCN(c2ccccc2NC(=O)c2ccc([N+](=O)[O-])o2)CC1	-7	54*	0	-5	22	0
Oc1ccc(Nc2nc(N3CCCC3)c3ccccc3n2)cc1	58*	52*	x	-43	-15	-1
COc1cc(NC(=O)c2ccc(N)nc2)cc(C(=O)Nc2cccc(C(F)(F)F)c2)c1	4	34	7	-37	-24	-4
CCCOC(=O)c1ccc(NC(=O)/C=C/c2cccs2)cc1	-28	x	80*	-154	-131	0
O=C(Cn1ncc(Cl)c(Cl)c1=O)N1CCN(Cc2ccccc2)CC1	1	64*	19	x	x	-2
COC1=CC(=O)c2c(ccc3ncnc(N)c23)C1=O	56*	129	x	x	x	-3
O=[N+]([O-])c1ccc(NC(c2ccccc2)c2ccc3cccnc3c2O)cc1 (stereo unspecified)	70*	32	x	x	x	-3
CC(C)Oc1cccc(C(=O)C2CCCN(C(=O)CCn3cnnn3)C2)c1 (stereo unspecified)	-23	15	0	-3	-8	-1
